In brackets after ≈: the same amount, converted by molar mass. Activity calls are given as the source filed them. The rule behind the calls is not given here.
What was measured:
[1] = test system: Mycobacterium tuberculosis; assay: Antimycobacterial activity against Mycobacterium tuberculosis H37Ra; type: functional
[2] = test system: Mycobacteroides abscessus; assay: Antimycobacterial activity against Mycobacterium abscessus ATCC 19977 assessed as visible growth inhibition incubated for 16 to 18 hrs; type: functional, organism-based; settings: time 16-18 hrs
[3] = test system: Mycolicibacterium fortuitum; assay: Antimycobacterial activity against Mycobacterium fortuitum ATCC 6841 assessed as visible growth inhibition incubated for 16 to 18 hrs; type: functional, organism-based; settings: time 16-18 hrs
[4] = test system: Mycobacterium tuberculosis; assay: Antimycobacterial activity against Mycobacterium tuberculosis H37Rv ATCC 27294 assessed as reduction in bacterial growth incubated for […] by broth microdilution assay; type: functional
[5] = Selectivity index, ratio of CC50 for African green monkey Vero cells to MIC for Antitubercular activity against Mycobacterium tuberculosis H37Rv; type: toxicity; settings: read-out: Selectivity Index
Outline: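 Selectivity index calculated as Vero CC50 (MTT, 72 h) divided by the H37Rv MIC from the resazurin broth microdilution assay.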

Mycobacteroides chelonae = assay: Antimycobacterial activity against Mycobacterium chelonae ATCC 35752 assessed as visible growth inhibition incubated for 16 to 18 hrs; type: functional, organism-based; settings: time 16-18 hrs
[6] = test system: Mycobacterium tuberculosis; assay: Antitubercular activity against Mycobacterium tuberculosis H37Rv assessed as bacterial growth inhibition after 7 days by broth microdilution assay; type: functional; settings: 168 h, dose 0.03-64 µg/ml, time 7 day
Outline: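 Compounds were tested in broth microdilution from 64 downward, incubated 37 °C for 7 days, then resazurin (PrestoBlue) added. MIC is the lowest concentration preventing the blue-to-pink change, run in triplicate, reporting the value obtained at least twice of three.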

[7] = Cytotoxicity against African green monkey vero cells assessed as reduction in cell viability measured after 72 hrs by MTT assay; type: cell-based; settings: chlorocebus sabaeus
Outline: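 Vero cells seeded at ~10³ cells/well and grown 24 h at 37 °C, 5% CO₂, then exposed to compound (100 to 5 mg/l) for 72 h. MTT was added […] for 4 h and formazan dissolved in DMSO. CC50 is the lowest concentration giving 50% viability reduction. Doxorubicin was the positive control, run in triplicate.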

[8] = test system: Mycobacterium tuberculosis; assay: Antimycobacterial activity against Mycobacterium tuberculosis H37Rv assessed as reduction in CFU at 10 times MIC concentration measured up to 6 days by time kill assay; type: functional, organism-based; settings: time day <=6
Outline: (§1)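 Time-kill: H37Rv at ~10⁵ CFU/mL in 96-well plates with compound at 1x or 10x MIC, 37 °C for 6 days. At time-points, samples were serially two-fold diluted in normal saline and plated on 7H11 agar with OADC. Colonies were counted after […] at 37 °C, and CFU/mL was plotted against time with and without compound.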

[9] = test system: Mycobacterium tuberculosis; assay: Antimycobacterial activity against Mycobacterium tuberculosis H37Rv assessed as reduction in CFU at MIC concentration measured up to 6 days by time kill assay; type: functional, organism-based; settings: time day <=6; outline: as §1

Compound | MIC [1] | Activity [2] | Activity [3] | MIC [4] | selectivity ratio [5] | Activity (Mycobacteroides chelonae) | MIC [6] | CC50 at 72 h [7] | Activity [8] | Activity [9]
COc1cc(/C=C/c2cc(/C=C/c3ccc(OC)c(OC)c3)no2)ccc1O | 0.09 µg/mL (≈ 0.237 µM) |  |  |  |  |  |  |  |  | 
COC(=O)c1cc(-c2ccc(NC(=O)c3ccc(/C=C/C(=O)c4ccc(Cl)cc4)cc3)cc2)on1 |  | inactive | inactive | 0.06 µg/mL (≈ 0.123 µM) | > 1330 | inactive | 0.06 µg/mL (≈ 0.123 µM) | > 80 µg/mL |  | 
COC(=O)c1cc(-c2cccc(NC(=O)c3ccc(/C=C/C(=O)c4ccccc4Cl)cc3)c2)on1 |  | inactive | inactive | 0.25 µg/mL (≈ 0.513 µM) | > 100 | inactive | 0.25 µg/mL (≈ 0.513 µM) | > 25 µg/mL |  | 
CCCOc1ccc(C(=O)/C=C/c2ccc(C(=O)Nc3cccc(-c4cc(C(=O)OC)no4)c3)cc2)cc1 |  | inactive | inactive | 0.12 µg/mL (≈ 0.235 µM) | > 320 | inactive | 0.12 µg/mL (≈ 0.235 µM) | > 40 µg/mL | Active | 
COC(=O)c1cc(-c2cccc(NC(=O)c3ccc(/C=C/C(=O)c4ccc(Cl)cc4)cc3)c2)on1 |  | inactive | inactive | 0.12 µg/mL (≈ 0.246 µM) | > 416 | inactive | 0.12 µg/mL (≈ 0.246 µM) | > 50 µg/mL |  | 
COC(=O)c1cc(-c2cccc(NC(=O)c3ccc(/C=C/C(=O)c4ccc(N5CCOCC5)cc4)cc3)c2)on1 |  | inactive | inactive | 5 µg/mL (≈ 9.3 µM) | > 40 | inactive | 0.5 µg/mL (≈ 0.93 µM) | > 20 µg/mL |  | 
COC(=O)c1cc(-c2cccc(NC(=O)c3ccc(/C=C/C(=O)c4cccc(Cl)c4)cc3)c2)on1 |  | inactive | inactive | 0.25 µg/mL (≈ 0.513 µM) | > 10 | inactive | 0.25 µg/mL (≈ 0.513 µM) | > 2.5 µg/mL |  | 
CCOC(=O)c1cc(-c2cccc(NC(=O)c3ccc(/C=C/C(=O)c4ccc(Cl)cc4)cc3)c2)on1 |  | inactive | inactive | 0.5 µg/mL (≈ 0.998 µM) | > 160 | inactive | 0.5 µg/mL (≈ 0.998 µM) | > 80 µg/mL |  | 
CCOc1ccc(C(=O)/C=C/c2ccc(C(=O)Nc3cccc(-c4cc(C(=O)OC)no4)c3)cc2)cc1 |  | inactive | inactive | 0.25 µg/mL (≈ 0.504 µM) | > 160 | inactive | 0.25 µg/mL (≈ 0.504 µM) | > 40 µg/mL | Active | Active
CO[C@H]1/C=C/O[C@@]2(C)Oc3c(C)c(O)c4c(O)c(c(/C=N/N5CCN(C)CC5)c(O)c4c3C2=O)NC(=O)/C(C)=C\C=C\[C@H](C)[C@H](O)[C@@H](C)[C@@H](O)[C@@H](C)[C@H](OC(C)=O)[C@@H]1C [RIFAMPIN] |  |  |  | 0.06 µg/mL (≈ 0.0729 µM) |  |  | 0.03 µg/mL (≈ 0.0365 µM) |  |  | 
COC(=O)c1cc(-c2cccc(NC(=O)c3ccc(/C=C/C(=O)c4ccc(C)cc4)cc3)c2)on1 |  | inactive | inactive | 5 µg/mL (≈ 10.7 µM) | > 160 | inactive | 0.5 µg/mL (≈ 1.07 µM) | > 80 µg/mL |  | 
COC(=O)c1cc(-c2cccc(NC(=O)c3ccc(/C=C/C(=O)c4ccc(OC)cc4OC)cc3)c2)on1 |  | inactive | inactive | 0.25 µg/mL (≈ 0.488 µM) | > 200 | inactive | 0.25 µg/mL (≈ 0.488 µM) | > 50 µg/mL |  | 
CC[C@@H](CO)NCCN[C@@H](CC)CO [ETHAMBUTOL] |  |  |  | 1 µg/mL (≈ 4.89 µM) |  |  | 1 µg/mL (≈ 4.89 µM) |  |  | 
COC(=O)c1cc(-c2cccc(NC(=O)c3ccc(/C=C/C(=O)c4ccc(Cl)cc4Cl)cc3)c2)on1 |  | inactive | inactive | 0.5 µg/mL (≈ 0.959 µM) | > 80 | inactive | 0.5 µg/mL (≈ 0.959 µM) | > 40 µg/mL |  | 
COC(=O)c1cc(-c2cccc(NC(=O)c3ccc(/C=C/C(=O)c4ccc(F)cc4F)cc3)c2)on1 |  | inactive | inactive | 0.12 µg/mL (≈ 0.246 µM) | > 333 | inactive | 0.12 µg/mL (≈ 0.246 µM) | > 40 µg/mL |  | 
COC(=O)c1cc(-c2cccc(NC(=O)c3ccc(/C=C/C(=O)c4ccccc4C)cc3)c2)on1 |  | inactive | inactive | 0.25 µg/mL (≈ 0.536 µM) | > 100 | inactive | 0.25 µg/mL (≈ 0.536 µM) | > 25 µg/mL |  | 
COC(=O)c1cc(-c2cccc(NC(=O)c3ccc(/C=C/C(=O)c4ccc(CC(C)C)cc4)cc3)c2)on1 |  | inactive | inactive | 0.12 µg/mL (≈ 0.236 µM) | > 84 | inactive | 0.12 µg/mL (≈ 0.236 µM) | > 10 µg/mL |  | 

Reference: ChEMBL document CHEMBL4823271, “Synthesis and structure-activity relationship of new chalcone linked 5-phenyl-3-isoxazolecarboxylic acid methyl esters potentially active against drug resistant Mycobacterium tuberculosis” (Eur J Med Chem, 2021)
